# Source: PubChem BioAssay
# JMJD2C inh: inhibitors of GASC-1 histone demethylase, primary screen, biochemical, fluorescence, DELFIA europium; Lysine-specific demethylase 4C (Homo sapiens), Q9H3R0; GST-JMJD2C(1-420) H3K9me3 demethylation; inhibition, % at 2.35 µM; hit rate 0.069% among 330,000; AID 2099, 2009;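 active = more than half of a compound's replicate wells show inhibition beyond 50%, single wells judged on their own value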;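 note: signal counts dimethyl H3K9 product captured on neutravidin plate; 0% = median of DMSO wells and 100% = 0.3 times that DMSO median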
# Target sequence (Q9H3R0 1-420 limits assumed): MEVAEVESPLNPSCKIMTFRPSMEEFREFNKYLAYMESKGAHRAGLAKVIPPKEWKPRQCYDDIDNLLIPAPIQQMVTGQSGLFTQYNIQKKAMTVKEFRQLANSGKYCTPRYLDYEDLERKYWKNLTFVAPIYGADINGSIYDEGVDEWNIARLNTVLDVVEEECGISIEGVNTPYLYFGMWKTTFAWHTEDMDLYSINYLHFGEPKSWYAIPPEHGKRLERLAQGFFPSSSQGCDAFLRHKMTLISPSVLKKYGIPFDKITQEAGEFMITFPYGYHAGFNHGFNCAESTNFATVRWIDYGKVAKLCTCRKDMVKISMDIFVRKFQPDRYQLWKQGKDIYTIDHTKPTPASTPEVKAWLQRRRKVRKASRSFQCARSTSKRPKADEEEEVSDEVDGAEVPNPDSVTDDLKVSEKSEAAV
# GC-B act: human GC-B receptor activators, primary screen, HEK293 GC-B cells, cGMP TR-FRET, EC30 CNP; 0% at EC30 CNP, 100% saturating CNP; activation, % at 10 µM; hit rate 0.11% among 370,000; AID 1920062, 2024;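 active = activation at 10 µM reaching about 35% in either raw or pattern-adjusted values, limit read from the data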
# NR3A LBD binder: binders of NR3A ligand-binding domain, primary screen, biophysical, differential scanning fluorimetry, uHTS; Glutamate receptor ionotropic, NMDA 3A (GRIN3A) ligand-binding domain; NR3A LBD differential scanning fluorimetry, Tm shift; 0% = protein alone, 100% = glycine-bound protein; hit rate 2.5% among 340,000; AID 1259313, 2017; Tm shift relative to glycine control, % at 25 µM;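 active = melting temperature shift of at least 10% of the positive control shift, at one fixed dose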
# aDG glyco up: activators of alpha-DG glycosylation, primary screen, uHTS, Pro5-aDG cells, AlphaScreen | alpha-DG glycosylation AlphaScreen (IIH6); 0% Pro5, 100% B10-LARGE cell signal | activation, % at 10 µM | hit rate 0.22% among 360,000;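 active = activation of at least 8% versus controls, or a plate z-score of at least 8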;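 note: Pro5 are CHO cells carrying HIG-tagged alpha-DG that lacks glycosylation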
# Hep lipid drop: inhibitors of hepatocyte lipid droplet formation, primary screen, imaging, high-throughput imaging, BODIPY stain; AML12 mouse hepatocytes, oleate lipid droplets; inhibition, % at 6.5 µM; hit rate 0.4% among 240,000; AID 1656, 2009;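 active = lipid droplet intensity inhibited by at least 50%, with more than 500 cells counted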
#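 Test system: AML12 hepatocytes (mouse); reagent: oleate loading, 100 µM; dosing: one dose, 6.5 µM compound; incubation: overnight exposure; signal: fluorescence imaging, 20x objective, two fields per well; read-out basis: % inhibition of corrected integrated BODIPY droplet signal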
# NPR1 activator: GC-A stimulated cGMP production enhancers – HEK293 GC-A cells, cGMP TR-FRET, EC30 ANP, primary screen; hit rate 0.14% among 370,000; AID 1671463, 2021; Atrial natriuretic peptide receptor 1 (Homo sapiens), P16066; 0% at EC30 ANP, 100% saturating ANP; activation, % at 10 µM; in the data active = activation above about 40%
# * marks the source's active call; other numbers are inactive results; x = not tested or not shown. Rows were chosen to be rich in hits. Some 3% of all compounds tested hit in one or more screens of this group.
SMILES,JMJD2C inh,GC-B act,NR3A LBD binder,aDG glyco up,Hep lipid drop,NPR1 activator
CCn1c2c(n(C(C)=O)c1=O)C=C(C(=O)N1CCCC1)C(C)C(c1ccccc1)=C2 (stereo unspecified),x,-1,x,x,x,2
Cc1ccc(-n2nnnc2SCC(=O)Nc2nc(-c3ccc(F)cc3)cs2)cc1C,5,5,30*,0,x,2
COc1ccccc1-c1cccc2[nH]c3c(c12)CCN1C(=O)[C@H]2[C@H](C)ON(C)[C@H]2C[C@@H]31,x,1,x,x,x,-2
O=C(c1ccc(COc2ccc(F)cc2)o1)n1cccn1,-11,-7,-1,0,x,45*
CC(C)Cc1cc(CN2CCCC(CO)(Cc3cccc(Cl)c3)C2)[nH]n1 (stereo unspecified),-3,-2,-1,0,-21,-8
COc1ccccc1NS(=O)(=O)c1cc([N+](=O)[O-])ccc1N/N=C/c1c[nH]c2ccccc12,43,-10,23*,0,1,-4
Cc1ccc(NC(=O)c2cc3ccccc3oc2=N)cc1,14,0,-1,0,x,-9
O=C(Nc1nnc(Cc2ccccc2)s1)c1cccs1,-1,4,-1,0,x,1
CC(=O)Nc1ccc(S(=O)(=O)N2CCCN(S(=O)(=O)c3ccc(NC(C)=O)cc3)CC2)cc1,16,2,11*,0,-6,0
CCCc1cc(N2CCN(c3ccccn3)CC2)n2nc(C)c(-c3ccccc3)c2n1,-2,-2,2,0,x,-1
O=c1ccc(/C=C/c2ccccc2)nn1Cc1ccc(F)cc1,-22,0,-6,0,-3,0
Cc1cccc(N2C(=O)N3[C@H](c4ccc(Cl)cc4)[C@@H]4C(=O)N(C5CCCCC5)C(=O)[C@@H]4[C@]3(Cc3ccc(Cl)cc3)C2=O)c1,-3,x,21*,0,-13,x
CC(C)n1c(N)c(C#N)c2ccc([N+](=O)[O-])cc2c1=O,-2,12,-6,2,0,10
Brc1ccc(-c2ccc(/C=N/Nc3nc4ccccc4[nH]3)o2)cc1,-6,1,31*,4,6,3
Cc1ccccc1NC(=O)Cn1nnc(-c2ccncc2)n1,x,2,x,x,x,2
O=C(CCCNC(=O)c1ccc(Cl)cc1)Nc1cccc(S(=O)(=O)N2CCCCC2)c1,-4,0,-3,0,x,-6
CCOC(=O)C1CCN(CC(O)COCc2ccccc2)CC1 (stereo unspecified),-24,4,14*,0,-10,-4
CC(Sc1cccc[n+]1[O-])C(=O)Nc1cccc([N+](=O)[O-])c1 (stereo unspecified),2,-2,-1,1,6,4
CCOc1ccc(CN2CCNC(=O)C2CC(=O)NCCc2cnccn2)cc1 (stereo unspecified),21,5,1,0,-2,-1
COc1ccccc1CNC(=O)c1ccc(NC(=O)CC2SC(N3CCCC3)=NC2=O)cc1 (stereo unspecified),10,1,0,0,x,-1
CCOC(=O)Cn1cc(CN2C(C(=O)OC)CN(Cc3ccc(Cl)cc3)CCS2(=O)=O)nn1 (stereo unspecified),x,1,x,x,x,1
O=C(NCCNc1ccc([N+](=O)[O-])cc1C(F)(F)F)c1ccccc1,52*,-7,-8,1,7,-3
O=C(N/N=C/c1ccc(Br)s1)Nc1ccccc1,-11,-9,20*,0,4,4
O=C(/C=C/c1ccc(F)cc1)Nc1cccc(S(=O)(=O)N2CCOCC2)c1,2,0,-5,0,x,1
O=C(Nc1cccc(Cl)c1)Nc1nc(-c2ccc(Cl)cc2)cs1,12,-5,36*,1,x,1
SMILES,JMJD2C inh,GC-B act,NR3A LBD binder,aDG glyco up,Hep lipid drop,NPR1 activator
O=C(Nc1ccc2c(c1)OCO2)Nc1ccc(Cl)cc1Cl,-1,-3,34*,0,3,8
N#CCCN(C(=O)COC(=O)CCc1nc2ccccc2c(=O)[nH]1)c1ccccc1F,-2,1,13*,0,x,-1
CC(=NN1CC(=O)NC1=O)c1ccc([N+](=O)[O-])o1,x,-2,-6,1,x,-1
c1ccc(COc2ccc(Nc3ncnc4nc[nH]c34)cc2)cc1,-3,-2,26*,0,x,2
Cc1cc(O)cc(=O)n1-c1cccc(Br)c1,x,1,x,x,x,-2
O=C(Nc1cccc([N+](=O)[O-])c1)Nc1ccc2c(c1)CCC2,2,-6,34*,1,-2,-3
O=C(Nc1ccc(NC(=O)c2cccs2)cc1)c1cccnc1,-1,-4,8,0,-4,-2
Nc1ccc2c(c1)C(=O)c1ccc(N)cc1-2,x,-10,1,0,x,-15
O=S(=O)(Nc1cccc(-c2ccc3nncn3n2)c1)c1ccccc1F,-6,-4,13*,0,x,3
O=C(Cc1ccc(NC(=O)C2CCN(C(=O)C3CCCC3)CC2)cc1)Nc1cccc(C(=O)N2CCCC2)c1,x,9,x,x,x,3
CC(C)CC(=O)NC(=S)Nc1nc(-c2ccc(Cl)cc2)cs1,0,-5,30*,0,-2,-2
Cc1cccn2c(=O)nc(SCC(=O)NC3CCCC3)nc12,-4,5,-1,0,x,1
CC(=O)CC[C@H]1CC[C@]2(CCCN(C(=O)c3ccco3)C2)O1,x,1,x,x,x,4
COc1cc(/C=C/C(=O)OCC(=O)c2c[nH]c3ccccc23)ccc1OC(F)F,-9,3,29*,0,2,3
Oc1ccc(C[C@@H]2CNC(=S)N2CCc2cc(C(F)(F)F)cc(C(F)(F)F)c2)cc1,-2,-2,34*,0,-1,0
COc1ccc(C(=O)Nn2c(SCc3cccc([N+](=O)[O-])c3)nc3ccccc3c2=O)cc1,-6,0,17*,0,28,-4
O=[N+]([O-])c1ccc(SCCc2ccccn2)cc1,-5,-12,5,0,-6,1
CCOC(=O)CC[C@H]1CC[C@]2(CCCN(S(=O)(=O)c3ccccc3)C2)O1,x,-4,x,x,x,1
Cc1c(C(=O)N/N=C/C(C)C)[nH]c2ccc([N+](=O)[O-])cc12,26,8,0,0,-7,3
